These results are taken from publication PMC3726261 (Cancer, 2012).

The structures appear in SMILES notation.

The nature of series [1]: Pharmacokinetics: plasma R-150033 by LC-MS/MS after oral efatutazone. It counts as in vivo, human. To be noted: 0.10 to 1.15 mg twice daily; single and multiple doses. The method, boiled down: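 Adults with advanced solid malignancies took oral doses twice daily in 21-day cycles, in cohorts of 3 to 6 at 0.10–1.15 mg. Plasma was sampled at baseline and 0.5, 1, 2, 3, 4, 6 and 8–10 h after the first dose on day 1 of cycles 1 and 2. Active metabolite R-150033 was measured by validated LC-MS/MS. AUC, Cmax and Tmax were derived; accumulation was AUC0-tau/AUC0–12, and steady state was judged from trough levels.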

Series [2] relates to recurrent metastatic liposarcoma. Conditions: patients with recurrent metastatic liposarcoma; cited from earlier work.
Series [3] deals with prostate-specific antigen levels. Conditions: small percentage of prostate cancer patients; cited from earlier work.

For the molecule `Cc1cc(Oc2ccc3nc(COc4ccc(CC5SC(=O)NC5=O)cc4)n(C)c3c2)cc(C)c1N` (stereo not drawn) [R-150033], the “Dose proportionality of exposure (AUC and Cmax)” value in series [1] is “dose proportional”. On to `CCc1ccc(CCOc2ccc(CC3SC(=O)NC3=O)cc2)nc1` (stereo not drawn) [pioglitazone], for which, in series [2], the Disease stabilization entry is given as “prolonged disease stabilization”. As for `CN(CCOc1ccc(CC2SC(=O)NC2=O)cc1)c1ccccn1` (stereo not drawn) [rosiglitazone], the “Effect on prostate-specific antigen levels” value in series [3] is on record as “either decreased or prolonged the stabilization of prostate-specific antigen levels”.
